Test results: ChEMBL document CHEMBL4680134, “Structural optimization of natural product nordihydroguaretic acid to discover novel analogues as AcrB inhibitors” (Eur J Med Chem, 2020)
Activity calls are given as the source filed them. No cut-off for these calls is given here.

Experiments:
[1] = target: T1, Multidrug efflux pump subunit AcrB (Escherichia coli (strain K12)) (UniProt P31224); assay: Inhibition of AcrB in Escherichia coli BW25113 assessed as potentiation of chloramphenicol induced antibacterial activity by measuring fold change in chloramphenicol MIC at 128 ug/ml measured after 18 hrs by checkerboard titration method relative to chloramphenicol alone; conditions: dose 128.0 µg/ml
T1 sequence (whole entry): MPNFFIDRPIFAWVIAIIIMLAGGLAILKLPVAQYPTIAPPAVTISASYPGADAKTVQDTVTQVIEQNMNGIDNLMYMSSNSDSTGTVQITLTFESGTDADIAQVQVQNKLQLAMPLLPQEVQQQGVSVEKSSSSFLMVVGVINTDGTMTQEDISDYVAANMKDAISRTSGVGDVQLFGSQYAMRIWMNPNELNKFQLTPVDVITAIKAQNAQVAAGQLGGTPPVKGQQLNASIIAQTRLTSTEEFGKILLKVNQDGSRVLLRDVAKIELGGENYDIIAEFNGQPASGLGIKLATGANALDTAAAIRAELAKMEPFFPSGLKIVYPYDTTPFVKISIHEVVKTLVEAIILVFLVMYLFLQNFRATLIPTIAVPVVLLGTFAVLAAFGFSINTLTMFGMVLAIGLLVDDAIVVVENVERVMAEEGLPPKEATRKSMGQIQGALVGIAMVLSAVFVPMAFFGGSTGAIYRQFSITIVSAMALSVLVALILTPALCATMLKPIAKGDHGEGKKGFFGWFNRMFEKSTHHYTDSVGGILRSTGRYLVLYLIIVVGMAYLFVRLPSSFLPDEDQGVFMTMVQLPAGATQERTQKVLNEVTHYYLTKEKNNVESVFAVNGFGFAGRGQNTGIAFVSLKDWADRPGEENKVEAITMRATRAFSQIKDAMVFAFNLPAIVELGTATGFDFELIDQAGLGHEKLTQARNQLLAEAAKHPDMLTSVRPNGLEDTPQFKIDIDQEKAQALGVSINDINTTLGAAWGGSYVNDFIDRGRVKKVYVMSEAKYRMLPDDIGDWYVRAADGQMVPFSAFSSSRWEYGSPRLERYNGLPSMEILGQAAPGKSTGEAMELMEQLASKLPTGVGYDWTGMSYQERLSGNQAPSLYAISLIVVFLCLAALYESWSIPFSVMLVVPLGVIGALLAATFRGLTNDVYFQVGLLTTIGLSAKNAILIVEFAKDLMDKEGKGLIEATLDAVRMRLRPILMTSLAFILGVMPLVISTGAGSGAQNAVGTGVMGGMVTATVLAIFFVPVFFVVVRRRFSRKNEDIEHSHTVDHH

[2] = target: T1, Multidrug efflux pump subunit AcrB (Escherichia coli (strain K12)); assay: Inhibition of AcrB in Escherichia coli BW25113 assessed as potentiation of erythromycin induced antibacterial activity by measuring erythromycin MIC at 8 ug/ml measured after 18 hrs by checkerboard titration method (reference value: 64 ug/ml); conditions: dose 8.0 µg/ml
[3] = target: T1, Multidrug efflux pump subunit AcrB (Escherichia coli (strain K12)); assay: Inhibition of AcrB in Escherichia coli BW25113 assessed as potentiation of erythromycin induced antibacterial activity by measuring fold change in erythromycin MIC at 128 ug/ml measured after 18 hrs by checkerboard titration method relative to erythromycin alone; conditions: dose 128.0 µg/ml
[4] = target: T1, Multidrug efflux pump subunit AcrB (Escherichia coli (strain K12)); assay: Inhibition of AcrB in Escherichia coli BW25113 assessed as reduction in glucose-induced nile red efflux at 500 uM preincubated for 15 mins followed by nile red addition and incubated for 3 hrs in shaker in presence of CCCP by fluorimetric analysis; conditions: time 195.0 min
Method in brief: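 Wild-type E. coli cells with active AcrB were preloaded with Nile Red, with or without compound, before fluorescence recording began. At 100 sec, 0.2% glucose was added to re-energize the cells and trigger efflux, which was followed by fluorometry. An acrB-deleted isogenic strain served as the maximum-accumulation (no-efflux) reference. Triplicate experiments used different cell batches.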

[5] = target: T1, Multidrug efflux pump subunit AcrB (Escherichia coli (strain K12)); assay: Inhibition of AcrB in Escherichia coli BW25113 assessed as potentiation of rifampicin induced antibacterial activity by measuring rifampicin MIC at 256 ug/ml measured after 18 hrs by checkerboard titration method (reference value: 16 ug/ml); conditions: dose 256.0 µg/ml
Cell membrane [6] = assay: Induction of inner membrane permeabilization in CCCP treated wild type Escherichia coli BW25113 at 16 ug/ml measured after 10 mins by Di0C2(3) probe based fluorimetric method; conditions: escherichia coli bw25113, 10 min, dose 16 µg/ml
Method in brief: (§1)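 Cells left untreated or exposed to compound at 8-256 µg/mL for 10 min, then DiOC2(3) added and fluorescence followed to plateau. Cells re-energized with 0.5% glucose; membrane potential build-up read as fluorescence rise to plateau, then dissipated with CCCP.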

Cell membrane [7] = assay: Induction of inner membrane permeabilization in CCCP treated wild type Escherichia coli BW25113 at 128 ug/ml measured after 10 mins by Di0C2(3) probe based fluorimetric method; conditions: escherichia coli bw25113, 10 min, dose 128 µg/ml; method in brief: as §1
Cell membrane [8] = assay: Induction of outer membrane permeabilization in wild type Escherichia coli BW25113 assessed as increase in nitrocefin hydrolysis at 256 ug/ml by spectrophotometry analysis; conditions: dose 256 µg/ml
Method in brief: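 Outer-membrane permeability: intact E. coli treated with 10 µM CCCP to block nitrocefin efflux, then exposed to compound. Nitrocefin hydrolysis by periplasmic β-lactamase followed as increasing absorbance at 490 nm over time. Polymyxin B as permeabilizer control, untreated cells as baseline. Duplicate experiments on different days.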

[9] = target: T1, Multidrug efflux pump subunit AcrB (Escherichia coli (strain K12)); assay: Inhibition of AcrB in Escherichia coli BW25113 assessed as potentiation of levofloxacin induced antibacterial activity by measuring fold change in levofloxacin MIC at 32 ug/ml measured after 18 hrs by checkerboard titration method relative to levofloxacin alone; conditions: dose 32.0 µg/ml
Cell membrane [10] = assay: Induction of inner membrane permeabilization in CCCP treated wild type Escherichia coli BW25113 at 64 ug/ml measured after 10 mins by Di0C2(3) probe based fluorimetric method; conditions: escherichia coli bw25113, 10 min, dose 64 µg/ml; method in brief: as §1
[11] = Growth inhibition of Escherichia coli harboring AcrB deletion mutant at higher concentration after 18 hrs by broth microdilution assay
Method in brief: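 MIC determined by 96-well broth microdilution in E. coli BW25113 expressing AcrB ((+)AcrB) and an isogenic acrB-deleted strain ((-)AcrB). Used to set the compound concentrations for synergy testing that produce no direct antibacterial effect.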

[12] = target: T1, Multidrug efflux pump subunit AcrB (Escherichia coli (strain K12)); assay: Inhibition of AcrB in Escherichia coli BW25113 assessed as reduction in glucose-induced nile red efflux at 100 to 200 uM preincubated for 15 mins followed by nile red addition and incubated for 3 hrs in shaker in presence of CCCP by fluorimetric analysis; conditions: dose 100-200 µM, time 195.0 min
Method in brief: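 Whole-cell efflux: wild-type and ΔAcrB cells preloaded with Nile Red, with or without compound, before fluorescence readings. Efflux triggered at 100 s with 0.2% glucose and followed by fluorometry. The ΔAcrB strain marks maximal accumulation. Triplicate experiments with different cell batches.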

[13] = target: T1, Multidrug efflux pump subunit AcrB (Escherichia coli (strain K12)); assay: Inhibition of AcrB in Escherichia coli BW25113 assessed as potentiation of tetraphenylphosphonium induced antibacterial activity by measuring fold change in tetraphenylphosphonium MIC at 256 ug/ml measured after 18 hrs by checkerboard titration method relative to tetraphenylphosphonium alone; conditions: dose 256.0 µg/ml

Nc1ccc(C(=O)NCCc2ccc(O)c(O)c2)cc1
fold change (FC) [1]: 4
MIC [2]: 64 µg/mL
fold change (FC) [3]: 4
inhibition [4]: Active

Oc1ccc(CCCCc2cc3cccc4ccc5cccc2c5c43)cc1O
MIC [5]: 16 µg/mL
Activity (Cell membrane [6]): Non-Toxic

Oc1ccc(CCCCc2ccccc2O)cc1O
MIC [5]: 16 µg/mL
Activity (Cell membrane [7]): Toxic
inhibition [4]: Active

Oc1ccc(CCCc2ccc(O)c(O)c2)cc1O
MIC [5]: 16 µg/mL
inhibition [4]: Active
Activity (Cell membrane [8]): Non-Toxic

Nc1ccccc1C(=O)NCCc1ccc(O)c(O)c1
MIC [2]: 64 µg/mL
inhibition [4]: Active

O=C(NCCc1ccc(O)c(O)c1)c1cc(O)c(O)c(O)c1
fold change (FC) [1]: 4
fold change (FC) [9]: 2
MIC [2]: 32 µg/mL
fold change (FC) [3]: 4
inhibition [4]: Active
Activity (Cell membrane [10]): Non-Toxic

C[C@H](Cc1ccc(O)c(O)c1)[C@@H](C)Cc1ccc(O)c(O)c1 [MASOPROCOL]
MIC [5]: 16 µg/mL
Activity (Cell membrane [8]): Toxic

O=C(NCCc1ccc(O)c(O)c1)c1ccc(Br)cc1
MIC [2]: 64 µg/mL

Cc1ccc(C(=O)NCCc2ccc(O)c(O)c2)cc1
MIC [2]: 64 µg/mL
growth inhibition (GI) [11]: Toxic

Oc1ccc(CCCCc2ccc(Cl)cc2)cc1O
MIC [5]: 16 µg/mL

O=C(NCCc1ccc(O)c(O)c1)c1ccccc1O
fold change (FC) [9]: 2
MIC [2]: 64 µg/mL
Activity (Cell membrane [8]): Non-Toxic

Oc1ccc(CCCCc2cc(O)c(O)c(O)c2)cc1O
MIC [5]: 16 µg/mL
Activity (Cell membrane [7]): Non-Toxic
inhibition [4]: Active
Activity (Cell membrane [8]): Non-Toxic

Oc1ccc(CCCCc2ccc(Br)cc2)cc1O
MIC [5]: 16 µg/mL

Oc1ccc(CCCCCCCc2ccc(O)c(O)c2)cc1O
MIC [5]: 16 µg/mL
inhibition [12]: Active
Activity (Cell membrane [10]): Non-Toxic

Oc1ccc(CCCCCCc2ccc(O)c(O)c2)cc1O
MIC [5]: 16 µg/mL

Oc1ccc(CCCCCc2ccc(O)c(O)c2)cc1O
MIC [5]: 16 µg/mL
Activity (Cell membrane [7]): Toxic
fold change (FC) [13]: 32
inhibition [12]: Active
growth inhibition (GI) [11]: Toxic

Oc1ccc(CCCCc2ccc(O)c(O)c2)cc1O
MIC [5]: 16 µg/mL

O=C(NCCc1ccc(O)c(O)c1)c1ccc(C(F)(F)F)cc1
MIC [2]: 64 µg/mL

Nc1cc(N)cc(C(=O)NCCc2ccc(O)c(O)c2)c1
inhibition [12]: Active
MIC [2]: 64 µg/mL
Activity (Cell membrane [10]): Non-Toxic

O=C(NCCc1ccc(O)c(O)c1)c1ccc(O)c(O)c1
inhibition [12]: Active
MIC [2]: 64 µg/mL
Activity (Cell membrane [8]): Non-Toxic
Activity (Cell membrane [10]): Non-Toxic
